Experimental data published in publication PMC5575737 (Bioorganic & medicinal chemistry letters, 2017).
pIC50: −log10 of the molar value.

Legend:
[1] = Solubility in water, water/DMSO and 2-HPβCD solutions; format: physicochemical; details: for behaviour on addition of water to the DMSO solution: final 1% DMSO in water
NCI-H226 = assay: NCI-60 five-dose assay; format: cell-based, human
Procedure, shortened: (§1)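 The NCI DTP ran the NCI-60 five-dose screen. Cells were exposed to the test compound at 10 nM, 100 nM, 1 μM, 10 μM and 100 μM. Read-outs were growth inhibition by 50% (GI50), total growth inhibition (TGI) and 50% lethal concentration (LC50), each relative to control cells.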

nine NSCLC lines = assay: NCI-60 one-dose assay, average; format: cell-based, human; details: average over the NSCLC lines tested; single dose 10 μM
Procedure, shortened: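 The NCI DTP ran the NCI-60 one-dose screen. Cells were plated at densities matched to doubling rate and incubated overnight, then exposed to 10 μM test compound for […]. Growth percentage came from protein density at the end versus the start of exposure. Values were averaged across the nine NSCLC lines.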

NCI-H460 = assay: NCI-60 five-dose assay; format: cell-based, human
Procedure, shortened: as §1

[2] = test system: four NSCLC lines (NCI-H460, NCI-H1975, A549, HCC827); assay: MTT cell viability assay, all four lines; format: cell-based; details: 72 h, read-out: IC50 values, range over four NSCLC lines
Procedure, shortened: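 Cells were exposed for 72 h, then viability was read by MTT. Test compound was dissolved in DMSO and diluted with water to 1% DMSO, giving at most 0.032% DMSO final in medium. A parallel run used stock in 10% (w/v) 2-HPβCD (≤0.008% final), with 0.008% 2-HPβCD vehicle controls. Cisplatin was dissolved in water. IC50 was the concentration giving 50% loss of viability versus control cells.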

A549/ATCC = assay: NCI-60 five-dose assay; format: cell-based, human
Procedure, shortened: as §1

EKVZ = assay: NCI-60 five-dose assay; format: cell-based, human
Procedure, shortened: as §1

HOP-92 = assay: NCI-60 five-dose assay; format: cell-based, human
Procedure, shortened: as §1

HOP-62 = assay: NCI-60 five-dose assay; format: cell-based, human
Procedure, shortened: as §1

NCI-H522 = assay: NCI-60 five-dose assay; format: cell-based, human
Procedure, shortened: as §1

H460 cells [3] = details: cited from earlier work
H460 cells [4] = assay: JC-1 mitochondrial membrane potential assay; format: cell-based
DNA = DNA interaction: viscosity and fluorescent intercalator displacement assays; format: binding
H460 cells [5] = assay: Annexin V apoptosis assay; format: cell-based
Procedure, shortened: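 H460 cells in 6-well plates were treated with the test compound in 10% (w/v) 2-HPβCD aqueous solution or in DMSO. Controls were 2-HPβCD vehicle and cisplatin. Cells were stained with Annexin V-FITC plus propidium iodide and imaged by fluorescence microscopy (20× objective) at 12, 14, 17 and 20 h. Read-outs were green versus green+red fluorescence and membrane blebbing.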

C57BL/6 mice = assay: Preliminary in vivo toxicity study

Compound: CCCCc1n(Cc2ccc3ccccc3c2)cc[n+]1Cc1ccc2ccccc2c1.[Br-] [Compound 4]
- behaviour on addition of water to the DMSO solution [1]: slight precipitation
- TGI (NCI-H226): 2.93 µM
- GI50 (NCI-H226; Homo sapiens): 1.35 µM
- Growth % Average (nine NSCLC lines): −1.36%
- TGI (NCI-H460): 2.82 µM
- GI50 (NCI-H460; Homo sapiens): 1.25 µM
- pIC50 [2]: 5.46 to 6.18
- TGI (A549/ATCC; A549/ATCC): 3.24 µM
- GI50 (A549/ATCC; Homo sapiens, A549): 1.67 µM
- TGI (EKVZ; EKVZ): 3.47 µM
- GI50 (EKVZ; Homo sapiens): 1.35 µM
- TGI (HOP-92): 2.35 µM
- GI50 (HOP-92; Homo sapiens): 0.844 µM
- TGI (HOP-62): 2.75 µM
- GI50 (HOP-62; Homo sapiens): 1.29 µM
- TGI (NCI-H522): 1.89 µM
- GI50 (NCI-H522; Homo sapiens): 0.491 µM

Compound: Clc1c(Cl)[n+](Cc2ccc3ccccc3c2)cn1Cc1ccc2ccccc2c1.[Br-] [IS23, 4,5-dichloro-1,3-bis(naphthalen-2-ylmethyl)imidazolium bromide]
- time of morphological changes (cell shrinkage, rounding, detachment) (H460 cells [3]): within the first hour

Compound: CCCc1n(Cc2ccc3ccccc3c2)cc[n+]1Cc1ccc2ccccc2c1.[Br-] [Compound 3]
- behaviour on addition of water to the DMSO solution [1]: remained soluble
- Growth % Average (nine NSCLC lines): 2.33%
- pIC50 [2]: 5.46 to 6.18

Compound: N#CC(C#N)=NNc1cccc(Cl)c1 [CCCP, carbonylcyanide m-chlorophenylhydrazone, reference compound]
- mitochondrial potential versus media control cells (H460 cells [4]; positive control): mitochondria potential was decreased

Compound: Cc1n(Cc2ccc3ccccc3c2)cc[n+]1Cc1ccc2ccccc2c1.[Br-] [Compound 1]
- behaviour on addition of water to the DMSO solution [1]: slight precipitation
- Growth % Average (nine NSCLC lines): 21.19%
- pIC50 [2]: 5.46 to 6.18

Compound: CC(C)c1n(Cc2ccc3ccccc3c2)cc[n+]1Cc1ccc2ccccc2c1.[Br-] [Compound 5]
- solubility in 2-HPβCD solution ([1]; 10% 2-HPβCD by weight in water): mostly soluble
- behaviour on addition of water to the DMSO solution [1]: remained soluble
- pIC50 [2]: 5.46 to 6.18

Compound: CCc1n(Cc2ccc3ccccc3c2)cc[n+]1Cc1ccc2ccccc2c1.[Br-] [Compound 2]
- red fluorescence (J-aggregates, intact MMP) (H460 cells [4]; 20 μM, 1 hour versus 15 minutes): apparent decrease in intensity
- red fluorescence (J-aggregates, intact MMP) (H460 cells [4]; 40 μM, 30 minutes): minimal red fluorescence
- red fluorescence (J-aggregates, intact MMP) (H460 cells [4]; 40 μM, 1 hour and 2.5 hours): minimal red fluorescence
- behaviour on addition of water to the DMSO solution [1]: remained soluble
- Growth % Average (nine NSCLC lines): 4.18%
- pIC50 [2]: 5.46 to 6.18
- interaction with DNA (DNA): little to no interaction with DNA
- time at which strong green fluorescence (Annexin V-FITC) was observed (H460 cells [5]; 40 μM, water/DMSO solution): 1 h
- time of treatment at which blebbing occurs (H460 cells [5]; 2-HPβCD vehicle): 14 h
- mode of cell death (H460 cells [5]; DMSO or 2-HPβCD vehicle, two independent trials): causes apoptosis
- time of treatment at which blebbing occurs (H460 cells [5]; DMSO vehicle): 3 h
- clinical observation the day after the second injection (C57BL/6 mice; 15 mg/kg IP on day fourteen, two surviving mice): both animals were sacrificed due to lethargic movement
- body weight after first injection (C57BL/6 mice; 20 mg/kg IP): sharp decrease in weight
- mortality (C57BL/6 mice; 20 mg/kg IP on day zero in 20% 2-HPβCD, day two): one mouse from the experimental group was found deceased
- overall toxicity (C57BL/6 mice; 20 mg/kg then 15 mg/kg IP): quite toxic at the doses administered
- average weight loss (C57BL/6 mice; after second injection, 15 mg/kg IP on day fourteen): around 6%
